Published values pooled from the literature.
Each line is one published result; the experiments were not run side by side.
FLT3: Receptor-type tyrosine-protein kinase FLT3 (FLT3, Homo sapiens, UniProt P36888)
FLT3 D835Y: Receptor-type tyrosine-protein kinase FLT3 (FLT3, Homo sapiens, UniProt P36888, D835Y)
FLT3 D835V: Receptor-type tyrosine-protein kinase FLT3 (FLT3, Homo sapiens, UniProt P36888, D835V)
FLT3 ITD: Receptor-type tyrosine-protein kinase FLT3 (FLT3, Homo sapiens, UniProt P36888, ITD)
FLT3 K663Q: Receptor-type tyrosine-protein kinase FLT3 (FLT3, Homo sapiens, UniProt P36888, K663Q)
FLT3 N841I: Receptor-type tyrosine-protein kinase FLT3 (FLT3, Homo sapiens, UniProt P36888, N841I)
FLT3 autoinhibited: Receptor-type tyrosine-protein kinase FLT3, autoinhibited (FLT3, Homo sapiens, UniProt P36888)

Structure (SMILES)	target	test	conditions	quantity	result
COc1cc(Cl)c(C(=O)N[C@@H](CN[C@H]2CC[C@@H](N)CC2)Cc2ccc(C#N)cc2)cc1-c1ccc(CN[C@H](C)c2ccc(C)cc2)o1	FLT3	enzyme activity, inhibitor	1 µM	remaining activity	103%
Cc1[nH]c(/C=C2\C(=O)Nc3ccc(F)cc32)c(C)c1C(=O)N[C@H]1CCN(C(=O)N(C)C)C1	FLT3	enzyme activity, inhibitor	1 µM	remaining activity	2%
CC(C)CC(=O)N1CCc2nc(-c3ccc(Br)cc3)nc(N(C)Cc3ccccc3)c2C1	FLT3 D835Y	cell-free assay, competition with immobilised ligand	0.1 µM	remaining binding	100%
CC1CCCN1c1nccc(-c2cnn3ncccc23)n1 (centres unmarked)	FLT3 D835V	binding	1 µM	remaining binding	79%
Cc1cnc(-c2ccc(-c3ccc(NC(=O)Nc4c(F)cc(F)cc4F)cc3F)c3c2C(=O)NC3)[nH]1	FLT3 ITD	enzyme activity, inhibitor	0.1 µM, 90 min	activity vs control	6.2%
CN(C)c1ncc(F)c(-c2cnn3ncccc23)n1	FLT3 K663Q	binding	1 µM	remaining binding	100%
C[C@H](c1ccc(F)cc1)N(Cc1cccc(C(=O)O)c1)C(=O)c1cnc2ccccc2c1	FLT3 ITD	cell-free assay, competition with immobilised ligand	1 µM	remaining binding	100%
CNC(=O)c1cc(Oc2ccc(NC(=O)Nc3ccc(Cl)c(C(F)(F)F)c3)cc2)ccn1	FLT3	cell-free assay	0.5 µM	remaining signal	9.22%
O=C(c1ccc(Nc2nccc(-c3cc4ccccc4s3)n2)cc1)N1CCC(N2CCCC2)CC1	Receptor-type tyrosine-protein kinase FLT3 (FLT3, Homo sapiens, UniProt P36888, F691L/ITD)	binding, competition with immobilised ligand	1 µM	remaining binding	19%
Cc1sc(C(=O)NC2COC2)cc1-n1cc(NC(=O)Nc2c(F)cccc2Cl)cn1	FLT3	enzyme activity, inhibitor	10 µM	remaining activity	69.1%
c1cnn2ncc(-c3ccnc(N4CCC45COC5)n3)c2c1	Receptor-type tyrosine-protein kinase FLT3 (FLT3, Homo sapiens, UniProt P36888, R834Q)	binding	1 µM	remaining binding	82%
O=C(c1ccc(Nc2ncc(Cl)c(-c3ccc(Cl)s3)n2)cc1)N1CCC(N2CCCC2)CC1	FLT3 K663Q	binding, competition with immobilised ligand	1 µM	remaining binding	1.3%
Cc1ccc(C(=O)Nc2ccc(CN3CCN(C)CC3)c(C(F)(F)F)c2)cc1C#Cc1cnc2cccnn12	FLT3 N841I	enzyme activity, inhibitor	23.5 nM	remaining activity	0%
CC(=O)N1CCC(c2ccc(C(=O)NC(=N)N)cc2C(F)(F)F)CC1	FLT3	cell-free assay, competition with immobilised ligand	1 µM	remaining binding	100%
Cc1ccc(NC(=O)c2ccc(C)c(C(F)(F)F)c2)cc1C#Cc1nn(C2CCC(O)CC2)c2ncnc(N)c12 (centres unmarked)	FLT3 D835Y	enzyme activity, inhibitor	10 µM	remaining activity	118%
Nc1ncnc2occ(-c3ccc(NC(=O)Nc4cc(C(F)(F)F)ccc4F)cc3)c12	FLT3 D835V	cell-free assay, inhibitor	20 µM	remaining signal	0%
CCCCN(CCCC)C(=O)CN1C[C@H](c2cc(OC)c3c(c2)OCO3)[C@@H](C(=O)O)[C@@H]1CC(C)(C)CCC	FLT3 N841I	cell-free assay, competition with immobilised ligand	1 µM	remaining binding	100%
C[C@H]1CCN(c2nccc(-c3cnn4ncccc34)n2)C1	FLT3 D835V	binding	1 µM	remaining binding	53%
NS(=O)(=O)c1cc(NC(=O)Cc2ccccc2)ccc1Oc1cccc(Cl)c1	FLT3	cell-free assay, competition with immobilised ligand	1 µM	remaining binding	100%

Structure (SMILES)	target	test	conditions	quantity	result
CC(C)(O)[C@H]1CC[C@H](Nc2ccc3ncc(-c4cccc(C(F)(F)F)c4)n3n2)CC1	FLT3	enzyme activity, inhibitor	1 µM	remaining activity	6.31%
CCS(=O)(=O)c1cc2cc(C[C@@](O)(CC(C)(C)c3ccc(F)cc3C(N)=O)C(F)(F)F)[nH]c2cn1	Receptor-type tyrosine-protein kinase FLT3 (FLT3, Homo sapiens, UniProt P36888, D835V/ITD)	cell-free assay, competition with immobilised ligand	1 µM	remaining binding	73%
Cc1cnn2ncc(-c3ccnc(N(C)C)n3)c2c1	FLT3 autoinhibited	binding	1 µM	remaining binding	84%
O=C(NCCCN1CCOCC1)c1ccc(Nc2ncc(Cl)c(-c3ccc(Cl)s3)n2)cc1	FLT3 D835V	binding, competition with immobilised ligand	1 µM	remaining binding	1.3%
CC(C)c1ccc(NC(=O)c2cccs2)c(-c2nc3ccccc3[nH]c2=O)c1	FLT3	enzyme activity, inhibitor	1 µM	activity vs control	51%
O=C(c1ccc(Nc2ncc(Cl)c(-c3cc4ccccc4s3)n2)cc1)N1CCC(N2CCCC2)CC1	FLT3	binding, competition with immobilised ligand	1 µM	remaining binding	2.5%
C[S+]([O-])c1ccc(-c2nc(-c3ccncc3)c(-c3ccc(F)cc3)[nH]2)cc1 (centres unmarked)	FLT3	cell-free assay	0.5 µM	remaining signal	91.5%
CCCOc1ccc(OC)c(F)c1C(=O)c1ccc(C(=O)N[C@@H]2CNC[C@H]2NC(=O)c2ccc3[nH]ncc3c2)cc1	FLT3 D835Y	enzyme activity, inhibitor	10 µM	remaining activity	12%
F[C@@H]1CCN(c2nccc(-c3cnn4ncccc34)n2)C1	FLT3	binding	1 µM	remaining binding	81%
Fc1cccc(-n2cnc3c(NCc4nc5c(F)c(F)ccc5[nH]4)nc(N4CCOCC4)nc32)c1	FLT3 D835Y	binding, competition with immobilised ligand	10 µM	binding vs control	41%
COc1ccc(COc2ccc(Cc3cnc(N)nc3N)cc2OC)cc1	FLT3	cell-free assay	0.5 µM	remaining signal	103%
Cc1cnc(NC2CCOCC2)nc1-n1cnc(C(=O)NC(CN)c2cc(F)cc(Cl)c2)c1 (centres unmarked)	FLT3 D835Y	enzyme activity, inhibitor, radiometric	1 µM	remaining activity	105%
COc1cc2ncnc(Nc3ccc(F)c(Cl)c3)c2cc1OCCCN1CCOCC1	FLT3	cell-free assay	0.5 µM	remaining signal	56.5%
Cc1cnc(Nc2ccc(C(=O)N3CCC(N4CCCC4)CC3)cc2)nc1-c1cc2ccccc2s1	Receptor-type tyrosine-protein kinase FLT3 (FLT3, Homo sapiens, UniProt P36888, D835H)	binding, competition with immobilised ligand	1 µM	remaining binding	1.1%
O=c1nc(-c2ccccn2)sc2ccccc12	FLT3 N841I	binding, competition with immobilised ligand	1 µM	remaining binding	74%
Cc1ccc(C(=O)NCc2ccsc2)cc1C#Cc1cn(C(C)C)c2ncnc(N)c12	FLT3	enzyme activity, inhibitor	1 µM	activity vs control	80%
O=C(Nc1cccnn1)N1CCC(=Cc2cccc(Oc3ccc(C(F)(F)F)cn3)c2)CC1	FLT3 D835Y	cell-free assay, competition with immobilised ligand	1 µM	remaining binding	100%
O=C(NCCCN1CCOCC1)c1ccc(Nc2nccc(-c3cc4ccccc4s3)n2)cc1	FLT3 autoinhibited	binding, competition with immobilised ligand	1 µM	remaining binding	67%
N[C@@H]1CCN(c2nccc(-c3cnn4ncccc34)n2)C1	FLT3 autoinhibited	binding	1 µM	remaining binding	100%
